Experimental data: ChEMBL document CHEMBL1275358, “Synthesis and anticancer activity of new 1-[(5 or 6-substituted 2-alkoxyquinoxalin-3-yl)aminocarbonyl]-4-(hetero)arylpiperazine derivatives” (Bioorg Med Chem, 2010)
Calls of active or inactive are those of the source. The calls are words filed in the database; no cut-off is given here.

What was measured:
HCT-116 [1] = assay: Resistant index, ratio of IC50 for human HCT15 cells to IC50 for human HCT116 cells; type: functional
HCT-116 [2] = assay: Growth inhibition of human HCT116 cells after 96 hrs by sulforhodamine B assay; type: functional, cell-based; conditions: HCT-116, 96 h
In short: (§1)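 SRB assay with 96 h exposure to a range of concentrations and a DMSO control. Cells were TCA-fixed, SRB-stained and read at 530 nm to give IC50. Cells were kept at 37 °C, 5% CO₂. All other lines were grown in RPMI1640 with 10% FBS, pyruvate, HEPES and P/S.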

HCT-15 = assay: Growth inhibition of human HCT15 cells after 96 hrs by sulforhodamine B assay; type: functional, cell-based; conditions: HCT-15, 96 h
In short: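 SRB assay with 96 h exposure to a range of concentrations and a DMSO control. Cells were TCA-fixed, SRB-stained and read at 530 nm to give IC50. Cells were kept at 37 °C, 5% CO₂. MDA-MB-231, HCT116, Caki-1, UMRC2 and PANC-1 were grown in DMEM with 10% FBS, HEPES, P/S and glutamine. All other lines were grown in RPMI1640 with 10% FBS, pyruvate, HEPES and P/S.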

MDA-MB-231 [3] = assay: Cell cycle arrest in human MDA-MB-231 cells assessed as accumulation at G2/M phase at 0.02 to 0.2 uM after 3 to 12 hrs using propidium iodide staining; type: functional, cell-based
MDA-MB-231 [4] = assay: Induction of apoptosis in human MDA-MB-231 cells assessed as increase of p21 WAF1 protein level at 70 nM after 24 to 72 hrs by Western blotting; type: functional, cell-based
In short: (§2)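 MDA-MB-231 cells were exposed to 70 nM for 24, 48 or 72 h alongside untreated controls. After a PBS wash, cells were lysed in 25 mM Tris-HCl pH 7.5, 300 mM NaCl, 1% Triton X-100 with protease inhibitors. Protein was quantified by BCA, run on SDS-PAGE and transferred to nitrocellulose. Blots were probed for p21WAF1, Bcl-2 and Bad, with β-actin as the loading control.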

HepG2 = assay: Growth inhibition of human HepG2 cells after 96 hrs by sulforhodamine B assay; type: functional, cell-based; conditions: HepG2, 96 h; in short: as §1
SK-MEL-28 = assay: Growth inhibition of human SK-MEL-28 cells after 96 hrs by sulforhodamine B assay; type: functional, cell-based; conditions: SK-MEL-28, 96 h; in short: as §1
[5] = Growth inhibition of human UMRC2 cells after 96 hrs by sulforhodamine B assay; type: functional, cell-based; conditions: UMRC2, 96 h; in short: as §1
MDA-MB-231 [6] = assay: Induction of apoptosis in human MDA-MB-231 cells assessed as PARP fragmentation; type: functional, cell-based
PANC-1 = assay: Growth inhibition of human PANC1 cells after 96 hrs by sulforhodamine B assay; type: functional, cell-based; conditions: PANC-1, 96 h; in short: as §1
HeLa = assay: Growth inhibition of human HeLa cells after 96 hrs by sulforhodamine B assay; type: functional, cell-based; in short: as §1
MDA-MB-231 [7] = assay: Growth inhibition of human MDA-MB-231 cells after 96 hrs by sulforhodamine B assay; type: functional, cell-based; conditions: MDA-MB-231, 96 h; in short: as §1
CAKI-1 = assay: Growth inhibition of human Caki1 cells after 96 hrs by sulforhodamine B assay; type: functional, cell-based; conditions: CAKI-1, 96 h; in short: as §1
U-251 = assay: Growth inhibition of human U251 cells after 96 hrs by sulforhodamine B assay; type: functional, cell-based; conditions: U-251, 96 h; in short: as §1
MDA-MB-231 [8] = assay: Growth inhibition of human MDA-MB-231 cells at 20 nM after 96 hrs by sulforhodamine B assay relative to control; type: functional; conditions: MDA-MB-231, 96 h
MKN-45 = assay: Growth inhibition of human MKN45 cells after 96 hrs by sulforhodamine B assay; type: functional, cell-based; conditions: MKN-45, 96 h; in short: as §1
PC-3 = assay: Growth inhibition of human PC3 cells after 96 hrs by sulforhodamine B assay; type: functional, cell-based; conditions: PC-3, 96 h; in short: as §1
MDA-MB-231 [9] = assay: Induction of apoptosis in human MDA-MB-231 cells assessed as decrease of Bcl-2 protein level at 70 nM after 24 to 72 hrs by Western blotting; type: functional, cell-based; in short: as §2
HT-29 = assay: Growth inhibition of human HT-29 cells after 96 hrs by sulforhodamine B assay; type: functional, cell-based; conditions: HT-29, 96 h; in short: as §1
A549 = assay: Growth inhibition of human A549 cells after 96 hrs by sulforhodamine B assay; type: functional, cell-based; conditions: A549, 96 h; in short: as §1
OVCAR-3 = assay: Growth inhibition of human OVCAR-3 cells after 96 hrs by sulforhodamine B assay; type: functional, cell-based; conditions: OVCAR-3, 96 h; in short: as §1
MDA-MB-231 [10] = assay: Induction of apoptosis in human MDA-MB-231 cells assessed as DNA fragmentation; type: functional, cell-based
MDA-MB-231 [11] = assay: Growth inhibition of human MDA-MB-231 cells at 5 uM after 96 hrs by sulforhodamine B assay relative to control; type: functional; conditions: MDA-MB-231, 96 h
In short: (§3)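 MDA-MB-231 cells in DMEM with 10% FBS, 10 mM HEPES, P/S and 2 mM L-glutamine at 37 °C, 5% CO2, were treated in 96-well plates for 96 h, either alone or with a 20 nM co-treatment. They were then TCA-fixed, SRB-stained and read at 530 nm. Results are % growth inhibition versus untreated cells, with 0.5% DMSO as vehicle control, from triplicates in at least two experiments.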

MDA-MB-231 [12] = assay: Growth inhibition of human MDA-MB-231 cells at 3 uM after 96 hrs by sulforhodamine B assay relative to control; type: functional; conditions: MDA-MB-231, 96 h; in short: as §3
MDA-MB-231 [13] = assay: Growth inhibition of human MDA-MB-231 cells at 5 nM after 96 hrs by sulforhodamine B assay relative to control; type: functional; conditions: MDA-MB-231, 96 h
MDA-MB-231 [14] = assay: Growth inhibition of human MDA-MB-231 cells at 10 nM after 96 hrs by sulforhodamine B assay relative to control; type: functional; conditions: MDA-MB-231, 96 h
MDA-MB-231 [15] = assay: Growth inhibition of human MDA-MB-231 cells at 0.1 uM after 96 hrs by sulforhodamine B assay relative to control; type: functional; conditions: MDA-MB-231, 96 h
MDA-MB-231 [16] = assay: Growth inhibition of human MDA-MB-231 cells at 0.2 uM after 96 hrs by sulforhodamine B assay relative to control; type: functional; conditions: MDA-MB-231, 96 h

SMILES | IC50 (HCT-116 [2]) | IC50 (HepG2) | IC50 (SK-MEL-28) | IC50 [5] | IC50 (PANC-1) | IC50 (HeLa) | IC50 (MDA-MB-231 [7]) | IC50 (CAKI-1) | IC50 (U-251) | IC50 (MKN-45) | IC50 (PC-3) | IC50 (HT-29) | IC50 (A549) | IC50 (OVCAR-3) | also measured
CC(=O)O[C@H]1C(=O)[C@@]2(C)[C@H]([C@H](OC(=O)c3ccccc3)[C@]3(O)C[C@H](OC(=O)[C@H](O)[C@@H](NC(=O)c4ccccc4)c4ccccc4)C(C)=C1C3(C)C)[C@]1(OC(C)=O)CO[C@@H]1C[C@@H]2O [PACLITAXEL] | 2 nM | – | – | – | – | – | – | – | – | – | – | – | – | – | Ratio IC50 (HCT-116 [1]): 70; IC50 (HCT-15): 140 nM
COc1cc(OC)cc(N2CCN(C(=O)Nc3nc4cc(F)ccc4nc3OC)CC2)c1 [SUPINOXIN] | 20 nM | 19 nM | 20 nM | 13 nM | 21 nM | 21 nM | 12 nM | 11 nM | 15 nM | 20 nM | 21 nM | 21 nM | 21 nM | 12 nM | Activity (MDA-MB-231 [3]): Active; Activity (MDA-MB-231 [4]): Active; Activity (MDA-MB-231 [6]): Active; Ratio IC50 (HCT-116 [1]): 0.72; inhibition at 0.02 µM (MDA-MB-231 [8]): 14%; IC50 (HCT-15): 21 nM; Activity (MDA-MB-231 [9]): Active; Activity (MDA-MB-231 [10]): Active
O=c1[nH]cc(F)c(=O)[nH]1 [FLUOROURACIL] | – | – | – | – | – | – | – | – | – | – | – | – | – | – | inhibition at 5 µM (MDA-MB-231 [11]): 41.6%; inhibition at 3 µM (MDA-MB-231 [12]): 3.3%
COc1cc(OC)cc(N2CCN(C(=O)Nc3nc4cc(Cl)ccc4nc3OC)CC2)c1 | 68 nM | 63 nM | 110 nM | 65 nM | 98 nM | 73 nM | 50 nM | 53 nM | 56 nM | 64 nM | 76 nM | 79 nM | 73 nM | 42 nM | –
COc1cc(OC)cc(N2CCN(C(=O)Nc3nc4cc(C)ccc4nc3OC)CC2)c1 | 47 nM | 45 nM | 47 nM | 39 nM | 70 nM | 51 nM | 32 nM | 29 nM | 31 nM | 40 nM | 63 nM | 48 nM | 55 nM | 23 nM | –
COc1cccc2c1C(=O)c1c(O)c3c(c(O)c1C2=O)C[C@@](O)(C(=O)CO)C[C@@H]3O[C@H]1C[C@H](N)[C@H](O)[C@H](C)O1 [DOXORUBICIN] | – | – | – | – | – | – | – | – | – | – | – | – | – | – | inhibition at 0.005 µM (MDA-MB-231 [13]): 4.2%; inhibition at 0.01 µM (MDA-MB-231 [14]): 59.2%
COc1cc(OC)cc(N2CCN(C(=O)Nc3nc4c(OC)cccc4nc3OC)CC2)c1 | 60 nM | 57 nM | 68 nM | 29 nM | 42 nM | 63 nM | 56 nM | 33 nM | 58 nM | 52 nM | 57 nM | 74 nM | 64 nM | 44 nM | –
Nc1ccn([C@@H]2O[C@H](CO)[C@@H](O)C2(F)F)c(=O)n1 [GEMCITABINE] | – | – | – | – | – | – | – | – | – | – | – | – | – | – | inhibition at 0.1 µM (MDA-MB-231 [15]): 1%; inhibition at 0.2 µM (MDA-MB-231 [16]): 17.7%
COc1cc(OC)cc(N2CCN(C(=O)Nc3nc4c(C)cccc4nc3OC)CC2)c1 | 50 nM | 63 nM | 64 nM | 30 nM | 54 nM | 62 nM | 60 nM | 32 nM | 54 nM | 57 nM | 57 nM | 55 nM | 56 nM | 39 nM | –
